Reference: ChEMBL document CHEMBL4316640, “Taichunins A-D, Norditerpenes from Aspergillus taichungensis (IBT 19404)” (J Nat Prod, 2019)
Calls of active or inactive are those of the source. The calls are words filed in the database; no cut-off is given here.

Experiments:
HeLa [1] = experiment: Cytotoxicity in human HeLa cells at 50 uM incubated for 3 days by MTT assay; assay type: functional, cell-based
Procedure, shortened: (§1)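 HeLa cells; daunorubicin run alongside as the positive control.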

Macrophage = experiment: Inhibition of cholesterol ester accumulation in macrophages (unknown origin); assay type: functional, cell-based
Osteoclast = experiment: Inhibition of RANKL-induced formation of multinuclear osteoclasts (unknown origin); assay type: functional, cell-based
Proteasome = experiment: Inhibition of proteasome (unknown origin); assay type: subcellular; conditions: Homo sapiens
[2] = molecular target: T1, Ubiquitin-like modifier-activating enzyme 1 (Homo sapiens) (UniProt P22314); experiment: Inhibition of Ubiquitin/Ubiquitin-activating enzyme E1 (unknown origin)
T1 sequence (whole entry): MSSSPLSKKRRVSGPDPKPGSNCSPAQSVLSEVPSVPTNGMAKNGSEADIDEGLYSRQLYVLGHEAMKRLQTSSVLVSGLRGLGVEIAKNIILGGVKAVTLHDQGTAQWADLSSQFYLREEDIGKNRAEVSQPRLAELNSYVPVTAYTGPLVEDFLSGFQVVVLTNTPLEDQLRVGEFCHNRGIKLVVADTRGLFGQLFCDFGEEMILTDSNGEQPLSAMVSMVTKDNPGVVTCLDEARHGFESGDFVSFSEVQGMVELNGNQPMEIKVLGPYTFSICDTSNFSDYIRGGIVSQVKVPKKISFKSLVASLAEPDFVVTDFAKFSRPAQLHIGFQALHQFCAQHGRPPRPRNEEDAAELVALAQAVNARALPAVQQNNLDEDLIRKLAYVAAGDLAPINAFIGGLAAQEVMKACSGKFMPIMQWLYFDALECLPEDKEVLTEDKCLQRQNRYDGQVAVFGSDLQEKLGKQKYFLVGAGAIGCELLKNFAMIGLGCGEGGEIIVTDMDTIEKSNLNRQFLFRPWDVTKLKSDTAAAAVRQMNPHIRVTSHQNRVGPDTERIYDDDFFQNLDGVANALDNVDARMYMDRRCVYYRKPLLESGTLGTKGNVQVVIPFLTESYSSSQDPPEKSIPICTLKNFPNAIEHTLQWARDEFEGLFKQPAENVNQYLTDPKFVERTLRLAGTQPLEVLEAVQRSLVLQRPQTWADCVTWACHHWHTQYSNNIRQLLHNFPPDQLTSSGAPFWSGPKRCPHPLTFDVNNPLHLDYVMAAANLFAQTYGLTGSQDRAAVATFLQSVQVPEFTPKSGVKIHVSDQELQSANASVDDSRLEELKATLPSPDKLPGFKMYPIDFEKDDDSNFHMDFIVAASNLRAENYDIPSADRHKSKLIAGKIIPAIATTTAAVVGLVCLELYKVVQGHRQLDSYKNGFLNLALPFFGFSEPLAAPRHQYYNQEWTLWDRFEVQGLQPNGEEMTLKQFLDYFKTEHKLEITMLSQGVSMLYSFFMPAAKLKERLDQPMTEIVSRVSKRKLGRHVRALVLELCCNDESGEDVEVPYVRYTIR

[3] = molecular target: Ubiquitin-conjugating enzyme E2 N/Ubiquitin-conjugating enzyme E2 variant 1 (Homo sapiens) (UniProt Q13404+P61088); experiment: Inhibition of Ubc13/Uev1A interaction (unknown origin); assay type: protein assay
[4] = molecular target: Tumour suppressor p53/oncoprotein Mdm2 (Homo sapiens) (UniProt P04637+Q00987); experiment: Inhibition of p53/Mdm2 interaction (unknown origin); assay type: protein assay
Tumour suppressor p53/oncoprotein Mdm2 (Homo sapiens), sequence (P04637 whole entry, looked up): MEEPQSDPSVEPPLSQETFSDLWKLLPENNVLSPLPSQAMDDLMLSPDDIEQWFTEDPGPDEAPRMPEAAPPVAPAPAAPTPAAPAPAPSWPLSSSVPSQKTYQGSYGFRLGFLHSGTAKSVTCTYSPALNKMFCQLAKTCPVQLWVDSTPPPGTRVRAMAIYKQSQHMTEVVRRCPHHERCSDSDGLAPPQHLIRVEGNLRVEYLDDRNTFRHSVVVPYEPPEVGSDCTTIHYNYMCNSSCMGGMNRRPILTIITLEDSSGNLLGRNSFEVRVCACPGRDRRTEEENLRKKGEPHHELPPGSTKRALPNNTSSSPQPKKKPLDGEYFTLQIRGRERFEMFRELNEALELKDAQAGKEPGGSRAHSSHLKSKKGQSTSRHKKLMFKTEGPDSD
Tumour suppressor p53/oncoprotein Mdm2 (Homo sapiens), sequence (Q00987 whole entry, looked up): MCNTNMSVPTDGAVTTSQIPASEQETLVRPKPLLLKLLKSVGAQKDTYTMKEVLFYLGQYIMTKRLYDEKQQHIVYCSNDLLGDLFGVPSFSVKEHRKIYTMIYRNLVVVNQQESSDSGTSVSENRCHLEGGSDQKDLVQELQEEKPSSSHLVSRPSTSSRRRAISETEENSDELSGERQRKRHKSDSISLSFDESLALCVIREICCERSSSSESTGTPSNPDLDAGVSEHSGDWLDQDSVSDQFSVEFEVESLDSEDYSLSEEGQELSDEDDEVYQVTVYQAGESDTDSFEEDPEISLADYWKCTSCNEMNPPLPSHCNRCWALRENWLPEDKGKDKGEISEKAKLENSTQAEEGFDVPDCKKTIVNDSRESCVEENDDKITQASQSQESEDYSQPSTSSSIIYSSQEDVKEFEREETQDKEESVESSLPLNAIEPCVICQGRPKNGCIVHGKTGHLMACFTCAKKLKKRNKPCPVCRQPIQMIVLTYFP

[5] = molecular target: Ubiquitin carboxyl-terminal hydrolase 7 (Homo sapiens) (UniProt Q93009); experiment: Inhibition of USP7 (unknown origin)
Ubiquitin carboxyl-terminal hydrolase 7 (Homo sapiens), sequence (Q93009 whole entry, looked up): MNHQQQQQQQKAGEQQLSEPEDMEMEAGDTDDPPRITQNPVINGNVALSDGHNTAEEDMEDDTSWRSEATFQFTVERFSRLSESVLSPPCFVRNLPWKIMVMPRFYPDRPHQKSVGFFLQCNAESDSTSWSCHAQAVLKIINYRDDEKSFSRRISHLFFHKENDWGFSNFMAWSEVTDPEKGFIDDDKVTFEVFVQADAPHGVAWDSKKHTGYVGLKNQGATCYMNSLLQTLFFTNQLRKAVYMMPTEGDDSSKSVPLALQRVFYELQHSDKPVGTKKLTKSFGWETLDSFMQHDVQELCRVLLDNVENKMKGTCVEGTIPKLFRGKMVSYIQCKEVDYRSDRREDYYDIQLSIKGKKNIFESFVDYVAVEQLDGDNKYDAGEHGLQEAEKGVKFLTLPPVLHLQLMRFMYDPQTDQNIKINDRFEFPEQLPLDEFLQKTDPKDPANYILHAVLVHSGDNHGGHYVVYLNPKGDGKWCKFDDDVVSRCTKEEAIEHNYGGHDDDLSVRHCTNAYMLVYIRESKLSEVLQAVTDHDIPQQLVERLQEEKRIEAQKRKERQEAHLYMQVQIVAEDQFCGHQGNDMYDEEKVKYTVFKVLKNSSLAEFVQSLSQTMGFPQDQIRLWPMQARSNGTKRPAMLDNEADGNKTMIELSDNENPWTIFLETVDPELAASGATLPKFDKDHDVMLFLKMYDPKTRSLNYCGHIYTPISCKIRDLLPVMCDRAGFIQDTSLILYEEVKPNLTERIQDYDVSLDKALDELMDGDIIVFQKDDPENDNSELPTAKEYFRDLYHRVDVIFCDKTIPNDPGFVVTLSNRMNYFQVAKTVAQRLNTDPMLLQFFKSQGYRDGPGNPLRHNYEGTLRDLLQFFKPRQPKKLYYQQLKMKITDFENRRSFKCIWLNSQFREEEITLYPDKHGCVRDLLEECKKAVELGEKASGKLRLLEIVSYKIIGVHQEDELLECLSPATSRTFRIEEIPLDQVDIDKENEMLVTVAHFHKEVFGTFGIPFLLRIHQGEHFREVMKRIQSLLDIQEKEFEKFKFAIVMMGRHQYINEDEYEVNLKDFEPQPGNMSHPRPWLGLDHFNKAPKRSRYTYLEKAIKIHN

HeLa [6] = experiment: Cytotoxicity in human HeLa cells incubated for 3 days by MTT assay; assay type: functional, cell-based; conditions: 72 h; procedure, shortened: as §1

| SMILES | inhibition (Proteasome) | inhibition [2] | inhibition [3] | inhibition [4] | inhibition [5] | Activity (HeLa [1]) | inhibition (Macrophage) | inhibition (Osteoclast) | IC50 (HeLa [6]) [µM] |
| --- | --- | --- | --- | --- | --- | --- | --- | --- | --- |
| C=C[C@]1(C)C=C2[C@@H](O)[C@@]3(O)OC(=O)[C@@]4(CCCC(C)(C)[C@H]34)[C@@]2(O)CC1 | inactive | inactive | inactive | inactive | inactive | inactive | inactive | inactive |  |
| C=C[C@@]1(C)CCC2=C(C(=O)O[C@]23CCCC(C)(C)[C@@H]3C(=O)O)[C@@H]1O | inactive | inactive | inactive | inactive | inactive | inactive | inactive | inactive |  |
| C=C[C@@]1(C)CCC2=C(C(=O)O[C@]23CCCC(C)(C)[C@@H]3C(=O)O[C@@H]2O[C@H](CO)[C@@H](O)[C@H](O)[C@H]2O)[C@@H]1O | inactive | inactive | inactive | inactive | inactive | inactive | inactive | inactive |  |

Second part, led by results:

| inhibition (Proteasome) | inhibition [2] | inhibition [3] | inhibition [4] | inhibition [5] | SMILES | Activity (HeLa [1]) | inhibition (Macrophage) | inhibition (Osteoclast) | IC50 (HeLa [6]) [µM] |
| --- | --- | --- | --- | --- | --- | --- | --- | --- | --- |
| inactive | inactive | inactive | inactive | inactive | C=C[C@]1(C)C=C2C(=O)O[C@@]34CCCC(C)(C)[C@@H]3C(=O)O[C@@]24CC1 |  | inactive | inactive | 4.5 |
| inactive | inactive | inactive | inactive | inactive | C=C[C@]1(C)CC2=C(O)C(=O)C3=C(CCCC3(C)C)C2=CC1=O | inactive | inactive | inactive |  |
